The nature of assay [1]: Her2 expression decrease, cell viability multiplex – SKBR3 breast tumor cells, AlphaScreen, ATP viability, primary screen (AID 461).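 As to Her2 level: lower value means less Her2 protein in the cells.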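 As to viability: percent of carrier control wells set as 100% viability.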 As to conditions: SKBR3 Her2 protein level, 18-24 h, measured here: SKBR3 viability, ATP luminescence, at 10 µM.
Assay [2] addresses Receptor tyrosine-protein kinase erbB-2 (Homo sapiens) (UniProt P04626). The assay is described as above. As to conditions: 18-24 h, at 10 µM, stronger effect = lower value.
Assay [3] can be described thus: reduced viability of SK-BR-3 breast cancer cells – cell-based, 24 h, human, pilot screen (AID 572;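 active = viability at or below 10% of carrier control in both of two separate runs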;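 also: compound exposure lasted between 18 and 24 h rather than exactly 24 h; 100% = carrier-treated control wells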). As to conditions: SK-BR-3 viability, CellTiter-Glo luminescence, at 10 µM, stronger effect = lower value.
Assay [4] is described as follows: HUVEC growth inhibition – cell-based, human, primary screen (AID 575;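 active = viability at or below 30% in both replicate assays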;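 also: 100% = median of untreated cell wells with 0.1% DMSO on each plate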). As to conditions: HUVEC proliferation, CellTiter-Glo luminescence, 72 h; at 10 µM; stronger effect = lower value. In short, it runs like this: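 Test system: HUVEC primary cells. Quantity: 1250 endothelial cells in each well. Dosing: single-point 10 µM, DMSO 0.1% final. Incubation: 72 h treatment at 37 °C. Measured by: CTG luminescence. Control set: DMSO cell controls and MePR drug controls. Plate: collagen-coated 384-well format.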
For orientation: In ATP-based viability assays light output follows the ATP content of the culture.

Assay [5] in a line: H69AR cell proliferation blockers – human, duplicate replicates, primary screen (AID 580;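 active = viability at or under a set limit in both replicates, limit being median viability minus 3 SD, cut at about 48% in these data, passing the limit was not always enough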;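 also: 100% = mean luminescence of untreated wells and 0% = no signal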). As to conditions: H69AR lung tumor cells viability, ATP luminescence, 72 h; at 10 µM; stronger effect = lower value.
The nature of assay [6]: MRP1 drug-resistance reversers in H69AR cells – cell-based, doxorubicin co-treatment, pilot screen (AID 601;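 active = viability loss from added drug above about 55%, and viability with drug at most 40%, in both replicates, limit read from the data, passing the limit was not always enough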). As to conditions: CellTiter-Glo, 72 h, at 10 µM; for differential viability (reversal): stronger effect = higher value.
Assay [7] can be described thus: yeast transport mutant growth inhibition pilot in 384-well plates, post-Golgi transport modulator project (AID 636; in the data active = inhibition above about 31%). As to conditions: absorbance 615 nm, about 18 h, stronger effect = higher value.
Assay [8] can be described thus: growth suppression of yeast trafficking mutant, preliminary HTS, modulators of trafficking downstream of Golgi apparatus project, 1536-format plate, OD 615 nm (AID 637; in the data active = inhibition above about 30%). As to conditions: yeast transport mutant growth, absorbance 615 nm, 18 h; stronger effect = higher value.
[9] abbreviates: H69AR cells + 2 uM doxorubicin, measured here: viability with 2 uM doxorubicin, stronger effect = lower value.
Setting [10] is: H69AR cells, compound alone cytotoxicity.

The viability is a read-out of living cells in per cent, often relative to untreated cells. For orientation: inhibition means the change of the read-out against control, counted positive when it falls.

The source made the active and inactive calls.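 The calls were made as follows, unless noted: active = Her2 level under about 52% in both replicate screens, with viability over 70% of control (limit read from the data); inconclusive = Her2 under the limit in one screen only, or viability under 70%; inactive = Her2 level above the set limit.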

Receptor tyrosine-protein kinase erbB-2 (Homo sapiens), sequence (P04626 whole entry, looked up): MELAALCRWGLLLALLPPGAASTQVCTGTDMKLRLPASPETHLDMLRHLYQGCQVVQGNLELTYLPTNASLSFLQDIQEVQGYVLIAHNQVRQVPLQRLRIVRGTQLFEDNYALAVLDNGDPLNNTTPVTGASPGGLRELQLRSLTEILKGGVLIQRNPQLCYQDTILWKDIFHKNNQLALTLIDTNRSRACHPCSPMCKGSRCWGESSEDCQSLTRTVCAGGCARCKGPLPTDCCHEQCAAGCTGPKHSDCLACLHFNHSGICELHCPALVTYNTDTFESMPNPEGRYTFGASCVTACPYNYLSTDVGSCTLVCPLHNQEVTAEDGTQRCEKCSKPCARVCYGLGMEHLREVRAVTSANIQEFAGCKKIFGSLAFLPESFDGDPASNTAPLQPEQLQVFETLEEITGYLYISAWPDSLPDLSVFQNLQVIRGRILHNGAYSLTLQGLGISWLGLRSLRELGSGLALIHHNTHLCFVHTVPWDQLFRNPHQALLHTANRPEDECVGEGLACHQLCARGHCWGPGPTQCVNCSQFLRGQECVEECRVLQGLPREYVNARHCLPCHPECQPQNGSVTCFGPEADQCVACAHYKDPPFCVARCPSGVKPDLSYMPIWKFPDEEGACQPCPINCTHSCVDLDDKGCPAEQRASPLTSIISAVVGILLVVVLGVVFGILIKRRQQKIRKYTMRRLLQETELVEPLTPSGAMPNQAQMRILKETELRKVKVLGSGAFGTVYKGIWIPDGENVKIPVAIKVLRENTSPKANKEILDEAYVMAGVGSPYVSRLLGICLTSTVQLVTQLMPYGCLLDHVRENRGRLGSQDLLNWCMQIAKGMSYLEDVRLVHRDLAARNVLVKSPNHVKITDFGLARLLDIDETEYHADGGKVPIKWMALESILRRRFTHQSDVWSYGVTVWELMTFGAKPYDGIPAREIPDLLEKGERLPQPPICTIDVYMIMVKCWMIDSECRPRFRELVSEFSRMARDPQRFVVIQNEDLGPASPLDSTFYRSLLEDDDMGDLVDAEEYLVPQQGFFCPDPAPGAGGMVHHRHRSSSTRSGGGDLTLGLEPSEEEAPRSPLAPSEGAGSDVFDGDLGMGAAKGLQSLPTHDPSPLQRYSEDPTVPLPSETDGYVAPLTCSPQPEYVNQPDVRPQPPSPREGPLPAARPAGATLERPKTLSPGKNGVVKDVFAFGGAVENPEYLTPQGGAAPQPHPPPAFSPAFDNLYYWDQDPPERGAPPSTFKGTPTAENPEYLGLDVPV

As for `CCc1ccccc1NC(=O)CN(c1cccc(OC)c1)S(C)(=O)=O`, the viability in assay [1] was 112%; in assay [3] it was 112% (inactive); in assay [4], 110% (inactive); in assay [5] it was 100% (inactive); in assay [6] (setting [9]), 85.8%; in assay [6] (setting [10]) it was 100%. For the same compound, in assay [2], the Her2 level was 124% (inactive). The differential viability (reversal) in assay [6] (H69AR cells + 2 uM doxorubicin) was 14.6% (inactive). Besides, the inhibition in assay [7] was -4% (inactive); in assay [8] it was -7.74% (inactive).

As to `c1nnc(NC2=NCCCCC2)s1`, the viability was 91.5% in assay [1]; 91.5% (inactive) in assay [3]; 109% (inactive) in assay [4]; 101% (inactive) in assay [5]; 98.5% in assay [6] (setting [9]); 101% in assay [6] (setting [10]). For the same compound, the Her2 level in assay [2] was 112% (inactive). Moreover, the differential viability (reversal) in assay [6] (H69AR cells + 2 uM doxorubicin) was 2.23% (inactive). Further, the results for the inhibition in assay [7] and in assay [8] were -2.16% (inactive) and -7.5% (inactive), respectively.

As to `O=c1[nH]c2sc3c(c2c2nncn12)CCCC3`, the viability is 136% in assay [1]; 136% (inactive) in assay [3]; 76.4% (inactive) in assay [4]; 100% (inactive) in assay [5]; 92.7% in assay [6] (setting [9]); 100% in assay [6] (setting [10]). Besides, the Her2 level in assay [2] was 114% (inactive). Also, in assay [6] (H69AR cells + 2 uM doxorubicin), the differential viability (reversal) is 7.53% (inactive). Also, the inhibition was -6.16% (inactive) in assay [7] and 2.54% (inactive) in assay [8].

In the case of `CCCCCc1c(O)c2ccccc2[nH]c1=O`, the viability in assay [1] is 108%; in assay [3] it was 108% (inactive); in assay [4] it was 124% (inactive); in assay [5], 98.1% (inactive); in assay [6] (setting [9]), 94.5%; in assay [6] (setting [10]), 98.1%. In addition, the Her2 level in assay [2] is 91.5% (inactive). For the same compound, the differential viability (reversal) in assay [6] (H69AR cells + 2 uM doxorubicin) was 3.62% (inactive). Besides, the inhibition in assay [7] was -1.71% (inactive); in assay [8] it was 2.46% (inactive).

With `CCCCCCn1c(SCCCC)nc2c1c(=O)[nH]c(=O)n2C`, the viability in assay [1] is 93.5%; in assay [3], 93.5% (inactive); in assay [4], 72.7% (inactive); in assay [5] it was 88.2% (inactive); in assay [6] (setting [9]), 87.5%; in assay [6] (setting [10]), 88.2%. Moreover, in assay [2], the Her2 level was 99% (inactive). Further, the differential viability (reversal) in assay [6] (H69AR cells + 2 uM doxorubicin) is 0.76% (inactive). Moreover, the inhibition was -5.07% (inactive) in assay [7] and -5% (inactive) in assay [8].

As for `CCOC(=O)Cc1nn2c(=O)cc(C)nc2s1`, the viability in assay [1] is 116%; in assay [3], 116% (inactive); in assay [4], 102% (inactive); in assay [5], 102% (inactive); in assay [6] (setting [9]), 99.4%; in assay [6] (setting [10]) it was 102%. In addition, the Her2 level in assay [2] was 111% (inactive). In addition, the differential viability (reversal) in assay [6] (H69AR cells + 2 uM doxorubicin) was 2.55% (inactive). Also, the figures for the inhibition in assay [7] and in assay [8] were -1.07% (inactive) and 1.64% (inactive), respectively.

As for `N#CC(C(=O)c1ccco1)c1ccccn1` (stereo not given), the viability in assay [1] is 106%; in assay [3], 106% (inactive); in assay [4], 98.1% (inactive); in assay [5] it was 86.1% (inactive); in assay [6] (setting [9]), 81.9%; in assay [6] (setting [10]) it was 86.1%. Also, the Her2 level in assay [2] was 81% (inactive). Moreover, the differential viability (reversal) in assay [6] (H69AR cells + 2 uM doxorubicin) was 4.21% (inactive). The inhibition in assay [7] was -7.37% (inactive); in assay [8], 0.67% (inactive).

Regarding `O=C(Cc1c(O)c2ccccc2[nH]c1=O)NCc1ccc(F)cc1`, the viability was 121% in assay [1]; 121% (inactive) in assay [3]; 90.5% (inactive) in assay [4]; 91.3% (inactive) in assay [5]; 88.5% in assay [6] (setting [9]); 91.3% in assay [6] (setting [10]). In addition, in assay [2], the Her2 level is 87.5% (inactive). Also, in assay [6] (H69AR cells + 2 uM doxorubicin), the differential viability (reversal) was 2.8% (inactive). Besides, the inhibition in assay [7] was -4.87% (inactive); in assay [8], 10% (inactive).

On to `COc1ccc(CCNC(=O)C2CCN(S(=O)(=O)c3cc(OC)ccc3OC)CC2)cc1`, for which the viability is 93% in assay [1]; 93% (inactive) in assay [3]; 114% (inactive) in assay [4]; 103% (inactive) in assay [5]; 96.8% in assay [6] (setting [9]); 103% in assay [6] (setting [10]). The Her2 level in assay [2] is 95% (inactive). For the same compound, the differential viability (reversal) in assay [6] (H69AR cells + 2 uM doxorubicin) is 5.9% (inactive). In addition, the inhibition was -7.97% (inactive) in assay [7] and 4.59% (inactive) in assay [8].

With `COc1ccc(C2/C(=C(/O)c3cnn(-c4ccccc4)c3C)C(=O)C(=O)N2CCN(C)C)cc1OC` (stereo not given), the viability in assay [1] was 109%; in assay [3], 109% (inactive); in assay [4], 102% (inactive); in assay [5] it was 101% (inactive); in assay [6] (setting [9]), 98.7%; in assay [6] (setting [10]), 101%. For the same compound, the Her2 level in assay [2] is 86% (inactive). Moreover, the differential viability (reversal) in assay [6] (H69AR cells + 2 uM doxorubicin) was 1.86% (inactive). In addition, the inhibition was -1.62% (inactive) in assay [7] and -2.54% (inactive) in assay [8].

Consider `CCn1c(=S)sc2nc(C)sc21`, for which the viability in assay [1] was 94%; in assay [3] it was 94% (inactive); in assay [4], 96.6% (inactive); in assay [5] it was 93.7% (inactive); in assay [6] (setting [9]), 90.1%; in assay [6] (setting [10]), 93.7%. The Her2 level in assay [2] is 100% (inactive). Moreover, the differential viability (reversal) in assay [6] (H69AR cells + 2 uM doxorubicin) was 3.59% (inactive). The inhibition is -4.27% (inactive) in assay [7] and 1.94% (inactive) in assay [8].

For the compound `CC(=O)Nc1ccccc1OCc1nnc(-c2cccs2)o1`, the viability is 97% in assay [1]; 97% (inactive) in assay [3]; 82.1% (inactive) in assay [4]; 98.1% (inactive) in assay [5]; 82.1% in assay [6] (setting [9]); 98.1% in assay [6] (setting [10]). In addition, in assay [2], the Her2 level was 93% (inactive). In assay [6] (H69AR cells + 2 uM doxorubicin), the differential viability (reversal) is 15.9% (inactive). Besides, the inhibition in assay [7] is -2.86% (inactive); in assay [8], -3.97% (inactive).

As to `O=C(NC1CCCC1)c1c[nH]c2ccc(F)cc2c1=O`, the viability in assay [1] is 97.5%; in assay [3] it was 97.5% (inactive); in assay [4] it was 92.6% (inactive); in assay [5] it was 92% (inactive); in assay [6] (setting [9]), 82.1%; in assay [6] (setting [10]), 92%. The Her2 level in assay [2] was 90.5% (inactive). The differential viability (reversal) in assay [6] (H69AR cells + 2 uM doxorubicin) was 9.81% (inactive). Besides, the inhibition in assay [7] is -5.41% (inactive); in assay [8] it was -3.67% (inactive).

`Cc1ccc(NC(=O)Nc2ccc3c(c2)N(C)C(=O)CS3)nc1`: the viability was 108% in assay [1]; 108% (inactive) in assay [3]; 45.5% (inactive) in assay [4]; 88.3% (inactive) in assay [5]; 96.4% in assay [6] (setting [9]); 88.3% in assay [6] (setting [10]). Further, the Her2 level in assay [2] was 68.5% (inactive). The differential viability (reversal) in assay [6] (H69AR cells + 2 uM doxorubicin) is -8.16% (inactive). Also, the inhibition was -3.73% (inactive) in assay [7] and -0.33% (inactive) in assay [8].

For `Cc1ccc(-c2nn(C)c(=O)c3ccccc23)cc1S(=O)(=O)N1CCOCC1`, the viability is 77% in assay [1]; 77% (inactive) in assay [3]; 83.8% (inactive) in assay [4]; 92.8% (inactive) in assay [5]; 76.8% in assay [6] (setting [9]); 92.8% in assay [6] (setting [10]). Also, the Her2 level in assay [2] was 83% (inactive). Further, in assay [6] (H69AR cells + 2 uM doxorubicin), the differential viability (reversal) was 16% (inactive). Besides, the inhibition in assay [7] was -5.07% (inactive); in assay [8] it was -3.06% (inactive).

As to `O=C(C1CCCN(S(=O)(=O)c2cnc[nH]2)C1)N1CC(=O)N(CCc2ccccc2)C(=O)C1` (stereo not given), the viability in assay [1] was 93.5%; in assay [3] it was 93.5% (inactive); in assay [4], 105% (inactive); in assay [5], 95% (inactive); in assay [6] (setting [9]), 99.7%; in assay [6] (setting [10]), 95%. For the same compound, the Her2 level in assay [2] is 92% (inactive). Also, the differential viability (reversal) in assay [6] (H69AR cells + 2 uM doxorubicin) was -4.7% (inactive). For the same compound, the inhibition in assay [7] was -0.8% (inactive); in assay [8] it was 21.6% (inactive).
